Test results published in ChEMBL document CHEMBL1124154, “Polycyclic aryl- and heteroarylpiperazinyl imides as 5-HT1A receptor ligands and potential anxiolytic agents: synthesis and structure-activity relationship studies” (J Med Chem, 1988).

What was measured:
[1] = species on record: Rattus norvegicus; assay: Concentration required to produce 50% block in avoidance responding in conditioned avoidance response test in rat; format: functional
Procedure, shortened: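 Trained rats in shelf-jump and/or discrete-trial conditioned avoidance paradigms. Drug given ip or po to at least five rats per dose, with a control session before each drug run. Trials without avoidance (avoidance block) were counted per dose as a percentage of total trials, with control set at 100%. AB50 was taken from a least-squares dose-effect regression line.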

[2] = target: D(2) dopamine receptor (Rattus norvegicus) (UniProt P61169); assay: In vitro inhibition of [3H]spiperone binding to dopamine receptor D2 from rat brain limbic tissue at 1 uM; format: tissue-based; conditions: Limbic system
Sequence of D(2) dopamine receptor (Rattus norvegicus) (P61169 whole entry): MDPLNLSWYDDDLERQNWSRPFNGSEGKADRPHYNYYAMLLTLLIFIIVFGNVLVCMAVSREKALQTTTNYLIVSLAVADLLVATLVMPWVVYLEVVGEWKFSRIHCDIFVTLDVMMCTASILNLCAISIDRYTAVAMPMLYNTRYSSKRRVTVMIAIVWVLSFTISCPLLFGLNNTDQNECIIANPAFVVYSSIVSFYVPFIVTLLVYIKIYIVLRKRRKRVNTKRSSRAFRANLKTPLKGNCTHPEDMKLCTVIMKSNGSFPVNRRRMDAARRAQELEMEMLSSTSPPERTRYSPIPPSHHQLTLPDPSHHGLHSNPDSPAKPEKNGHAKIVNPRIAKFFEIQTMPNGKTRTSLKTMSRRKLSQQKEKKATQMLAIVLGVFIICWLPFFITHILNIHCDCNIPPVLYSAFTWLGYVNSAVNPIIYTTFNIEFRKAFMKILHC

[3] = target: T1, 5-hydroxytryptamine receptor 1A (Rattus norvegicus) (UniProt P19327); assay: In vitro inhibition of [3H]-8-hydroxy-2-(di-n-propylamino)tetralin binding to 5-hydroxytryptamine 1A receptor from rat hippocampal tissue at 1 uM; conditions: Hippocampus
T1 sequence (whole entry): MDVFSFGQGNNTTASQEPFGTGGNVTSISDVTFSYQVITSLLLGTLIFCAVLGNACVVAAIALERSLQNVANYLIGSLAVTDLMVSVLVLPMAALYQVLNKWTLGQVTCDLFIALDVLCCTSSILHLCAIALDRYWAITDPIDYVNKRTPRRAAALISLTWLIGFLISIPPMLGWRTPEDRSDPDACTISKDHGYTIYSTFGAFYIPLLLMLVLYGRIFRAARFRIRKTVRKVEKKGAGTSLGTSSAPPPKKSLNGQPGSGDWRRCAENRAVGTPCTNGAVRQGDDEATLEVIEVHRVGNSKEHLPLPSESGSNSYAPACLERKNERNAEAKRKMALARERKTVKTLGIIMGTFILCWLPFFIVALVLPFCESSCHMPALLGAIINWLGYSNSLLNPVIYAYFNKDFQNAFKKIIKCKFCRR

[4] = target: D(2) dopamine receptor (Rattus norvegicus) (UniProt P61169); assay: In vitro inhibition of [3H]spiperone binding to Dopamine receptor D2 from rat brain limbic tissue at 10 uM; format: tissue-based; conditions: Limbic system
[5] = Partition coefficient (logP); format: physicochemical; conditions: octanol/water
[6] = target: D(2) dopamine receptor (Rattus norvegicus, UniProt P61169); assay: In vitro inhibition of [3H]spiperone binding to Dopamine receptor D2 from rat brain limbic tissue; format: tissue-based, Limbic system
Sequence of D(2) dopamine receptor (P61169 whole entry): as the sequence (P61169 whole entry) above
Procedure, shortened: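 Limbic tissue (nucleus accumbens, septum, olfactory tubercle) from Sprague-Dawley rats, washed membranes at 0.2-0.3 mg protein. Incubated with 0.3 nM [3H]spiroperidol and a range of drug concentrations, 10 min at 37 °C, in Tris buffer pH 7.1 with NaCl, KCl, CaCl2, ascorbate and pargyline. Filtered through GF/B and counted by scintillation. Nonspecific binding defined with 1 μM (+)-butaclamol.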

[7] = target: T2, 5-hydroxytryptamine receptor 1A (Rattus norvegicus, UniProt P19327); assay: In vitro inhibition of [3H]-8-hydroxy-2-(di-n-propylamino)tetralin binding to 5-hydroxytryptamine 1A receptor from rat hippocampal tissue.
T2 sequence (P19327 whole entry): T1 sequence (whole entry)

[8] = Ratio of ED50 stereotyped behavior in mice; format: functional
[9] = tested on: Mus musculus; assay: Inhibition of apomorphine induced stereotyped behavior in mice after intraperitoneal administration; format: functional; conditions: ip
Procedure, shortened: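 Male CF-1 mice (20-25 g, acclimated ≥3 days) received ip compound in 0.25% Tween 80 at 1, 10, 30 and 60 mg/kg (six/dose), alongside vehicle controls. After 30 min they were challenged with apomorphine 1 mg/kg sc. Stereotypy was scored every 5 min and totaled over the 30-min session.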

[10] = tested on: Mus musculus; assay: Inhibition of apomorphine induced climbing behavior in mice after intraperitoneal administration; format: functional; conditions: ip
Procedure, shortened: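 Male CF-1 mice (20-25 g), acclimated at least 3 days, received compound in 0.25% Tween 80 ip at 1, 10, 30 and 60 mg/kg (six/dose) or vehicle. 30 min later they were challenged with apomorphine 1 mg/kg sc. Climbing was scored every 5 min and totaled over 30 min.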

[11] = target: T1, 5-hydroxytryptamine receptor 1A (Rattus norvegicus); assay: In vitro inhibition of [3H]-8-hydroxy-2-(di-n-propylamino)tetralin binding to 5-hydroxytryptamine 1A receptor from rat hippocampal tissue; conditions: Hippocampus; concentration not given here
[12] = tested on: Rattus norvegicus; assay: Concentration required to produce 50% block in avoidance responding in conditioned avoidance response test in rat following peroral administration; format: functional
Procedure, shortened: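 Previously trained rats were given compound po at pretreatment time to at least five rats per dose in a conditioned avoidance paradigm (shelf-jump or discrete trial). A control session preceded each drug run. Trials without avoidance were counted as a % of total trials, with control set at 100%. AB50 came from a least-squares dose-effect regression line.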

[13] = tested on: Mus musculus; assay: Inhibition of apomorphine induced stereotyped behavior (i.p.); format: functional; conditions: ip

| inhibition [2] [%] | inhibition [3] [%] | Compound | AB50 [1] [mg/kg] | further results |
| --- | --- | --- | --- | --- |
| 21 | 8 | O=C1C2C3C=CC(C4CC34)C2C(=O)N1CCCCC1CCN(c2cncc(Cl)n2)CC1 (configuration not stated) | 40 | – |
| 39 | 47 | Cl.Cn1nnnc1N1CCN(CCCCN2C(=O)C3C4C=CC(C5CCC45)C3C2=O)CC1 (configuration not stated) | 40 | – |
| – | – | CC(C)=C1C2C=CC1C1C(=O)N(CCCCN3CCN(c4ncccn4)CC3)C(=O)C21.Cl (configuration not stated) | >40 | inhibition [4]: 50% |
| – | – | Cl.O=C1C2C3C=CC(C4CC34)C2C(=O)N1CCCCN1CCN(c2ncccn2)CC1 (configuration not stated) | 40 | logP [5]: 1.73; Ki [6]: 0.488 µM; Ki [7]: 0.038 µM |
| 13 | 46 | Cl.O=C1C2C3C=CC(C4C=CC43)C2C(=O)N1CCCCN1CCN(c2cnccn2)CC1 (configuration not stated) | 40 | – |
| – | – | Cl.O=C1C2C3CCC(C4CC43)C2C(=O)N1CCCCN1CCN(c2ncccn2)CC1 (configuration not stated) | 34 | logP [5]: 1.83 |
| 33 | 68 | Cl.O=C1C2C3C=CC(C4CC34)C2C(=O)N1CCCCN1CCN(c2cnccn2)CC1 (configuration not stated) | 49 | Ratio [8]: 2.35; ED50 [9]: 33 mg/kg; ED50 [10]: 14 mg/kg |
| 65 | – | Cl.O=C1C2C3C=CC(C4CCC34)C2C(=O)N1CCCCN1CCN(c2ccc(C(F)(F)F)cn2)CC1 (configuration not stated) | >40 | inhibition [11]: 72% |
| 48 | – | Cl.O=C1C2C3C=CC(C4CCC34)C2C(=O)N1CCCCN1CCN(c2cnccn2)CC1 (configuration not stated) | 60 | Ratio [8]: 2.1; ED50 [9]: 32 mg/kg; ED50 [10]: 15 mg/kg |
| – | – | O=C1C2C3C=CC(C4CC34)C2C(=O)N1CCCCN1CCN(c2ccc(Cl)nn2)CC1 (configuration not stated) | 40 | Ki [6]: 2.33 µM |
| – | – | O=C1C2CCCCC2C(=O)N1CCCCN1CCN(c2ncccn2)CC1 (configuration not stated) | 6 | Ki [6]: 0.374 µM |
| 40 | 55 | Cl.O=C1C2C3C=CC(C4CC34)C2C(=O)N1CCCCN1CCN(c2ccc(C(F)(F)F)cn2)CC1 (configuration not stated) | 40 | – |
| 0 | 44 | Cl.O=C1C2C3CS(=O)(=O)CC3C2C(=O)N1CCCCN1CCN(c2ncccn2)CC1 (configuration not stated) | >40 | – |
| 49 | 72 | O=C1C2C3CCC(C4CC43)C2C(=O)N1CCCCN1CCN(c2cncc(Cl)n2)CC1 (configuration not stated) | 40 | – |
| – | – | CC(C)=C1C2C=CC1C1C(=O)N(CCCCN3CCN(c4cncc(Cl)n4)CC3)C(=O)C21 (configuration not stated) | 40 | Ki [6]: 0.968 µM |
| – | – | Cl.O=C1C2C3C=CC(C4CCC34)C2C(=O)N1CCCCN1CCN(c2ncccn2)CC1 (configuration not stated) | 47 | logP [5]: 2.02; Ki [7]: 0.0013 µM |

| inhibition [2] [%] | inhibition [3] [%] | Compound | AB50 [1] [mg/kg] | further results |
| --- | --- | --- | --- | --- |
| – | – | O=C1CC2(CCCC2)CC(=O)N1CCCCN1CCN(c2ncccn2)CC1 [BUSPIRONE] | 5 | AB50 [12]: 32 mg/kg |
| 33 | 71 | Cl.O=C1C2C3CCCC(CC3)C2C(=O)N1CCCCN1CCN(c2ccc(C(F)(F)F)cn2)CC1 (configuration not stated) | >40 | – |
| 0 | 0 | Cl.O=C1C2C3C=CC(C4CC34)C2C(=O)N1CCCCc1ccncc1 (configuration not stated) | >40 | – |
| – | – | O=C1C2C3C=CC(C4CCC34)C2C(=O)N1CCCCN1CCN(c2ccc(Cl)nn2)CC1 (configuration not stated) | >40 | Ki [6]: 1.92 µM |
| – | – | O=C1c2ccccc2S(=O)(=O)N1CCCCN1CCN(c2ncccn2)CC1 [IPSAPIRONE] | 19 | AB50 [12]: 42 mg/kg; Ki [7]: 0.01 µM |
| – | – | O=C1C2C3C=CC(C3)C2C(=O)N1CCCCN1CCN(c2ncccn2)CC1 (configuration not stated) | 5 | logP [5]: 1.36; Ki [6]: 0.248 µM; Ki [7]: 0.042 µM |
| 59 | – | Cl.O=C1C2C3C=CC(C4C=CC43)C2C(=O)N1CCCCN1CCN(c2ncccn2)CC1 (configuration not stated) | 13 | Ratio [8]: 7.6; logP [5]: 1.79 |
| 53 | – | Cl.O=C1C2C3C=CC(CCC3)C2C(=O)N1CCCCN1CCN(c2ncccn2)CC1 (configuration not stated) | 40 | logP [5]: 1.94 |
| 0 | 35 | O=C1C2C3CS(=O)(=O)CC3C2C(=O)N1CCCCN1CCN(c2cncc(Cl)n2)CC1 (configuration not stated) | 40 | – |
| 0 | 28 | O=C1C2C3CS(=O)(=O)CC3C2C(=O)N1CCCCN1CCN(c2nccnc2Cl)CC1 (configuration not stated) | 40 | – |
| 31 | 40 | Cl.O=C1C2C3C=CC(C4C=CC43)C2C(=O)N1CCCCN1CCN(c2ccc(C(F)(F)F)cn2)CC1 (configuration not stated) | >40 | – |
| 6 | 0 | Cl.O=C1C2C3C=CC(CCC3)C2C(=O)N1CCCCc1ccncc1 (configuration not stated) | 40 | – |
| 100 | 100 | COc1ccccc1N1CCN(CCCCN2C(=O)C3C4C=CC(C5C=CC54)C3C2=O)CC1.Cl (configuration not stated) | 19 | Ki [7]: 0.0013 µM |
| – | – | COc1ccccc1N1CCN(CCCCN2C(=O)C3C4C=CC(C5CC45)C3C2=O)CC1.Cl (configuration not stated) | 40 | Ratio [8]: 1; Ki [6]: 0.016 µM; ED50 [9]: 10 mg/kg; ED50 [13]: 10 mg/kg; Ki [7]: 0.0013 µM |
| 1 | 74 | O=C1C2C3C=CC(C3)C2C(=O)N1CCCCN1CCN(c2cncc(Cl)n2)CC1 (configuration not stated) | 40 | – |
| – | – | Cl.O=C1C2C3CCC(C4CCC43)C2C(=O)N1CCCCN1CCN(c2ncccn2)CC1 (configuration not stated) | 40 | logP [5]: 2.09; Ki [6]: 0.053 µM; Ki [7]: 0.001 µM |
